According to ChEMBL document CHEMBL1125934, “Targeting 5'-deoxy-5'-(methylthio)adenosine phosphorylase by 5'-haloalkyl analogues of 5'-deoxy-5'-(methylthio)adenosine” (J Med Chem, 1991):

T1: S-methyl-5'-thioadenosine phosphorylase (Mus musculus) (UniProt Q9CQ65)
T1 sequence (whole entry): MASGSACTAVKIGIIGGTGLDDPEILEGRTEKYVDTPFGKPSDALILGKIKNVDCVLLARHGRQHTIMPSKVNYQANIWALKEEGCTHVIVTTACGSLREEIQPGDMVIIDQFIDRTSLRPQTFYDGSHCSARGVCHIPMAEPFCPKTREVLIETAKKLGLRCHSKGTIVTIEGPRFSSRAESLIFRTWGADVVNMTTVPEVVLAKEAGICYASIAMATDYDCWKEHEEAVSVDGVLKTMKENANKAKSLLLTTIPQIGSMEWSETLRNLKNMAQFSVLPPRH

T2: S-methyl-5'-thioadenosine phosphorylase (Mus musculus, UniProt Q9CQ65)
T2 sequence (Q9CQ65 whole entry): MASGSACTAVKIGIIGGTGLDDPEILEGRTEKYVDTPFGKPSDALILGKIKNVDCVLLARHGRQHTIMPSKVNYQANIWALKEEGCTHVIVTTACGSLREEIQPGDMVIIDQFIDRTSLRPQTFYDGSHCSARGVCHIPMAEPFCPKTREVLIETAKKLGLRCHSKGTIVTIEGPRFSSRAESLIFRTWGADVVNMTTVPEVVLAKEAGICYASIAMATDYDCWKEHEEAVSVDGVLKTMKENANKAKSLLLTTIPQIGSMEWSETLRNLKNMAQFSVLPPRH


What was measured:
L1210 [1] = assay: Effect of compound on putrescine(PUT) polyamine pool in L1210 murine leukemia cells expressed in terms of nmol/10e6 cells; assay type: functional, Mus musculus
L1210 [2] = assay: Effect of compound on spermidine(SPD) polyamine pool in L1210 murine leukemia cells expressed in terms of nmol/10e6 cells; assay type: functional, Mus musculus
L5178Y [3] = assay: Effect of compound on spermine(SPM) polyamine pool in L5178Y murine leukemia cells expressed in terms of nmol/10e6 cells; assay type: functional, Mus musculus
[4] = target: Adenosylhomocysteinase (Bos taurus) (UniProt Q3MHL4); assay: Percentage enzyme activity remaining was measured by the inhibition S-adenosyl-L-homocysteine hydrolase from bovine liver at 0.01 uM
MOLT-4 = assay: The concentration required to inhibit cell growth by 50% was measured on human MOLT-4 cells (96h after exposure); assay type: functional, cell-based; settings: MOLT-4, 96 h
Summary of the method: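 MOLT-4 suspension culture in RPMI 1640 with 10% Nu Serum, seeded at 0.3×10^5 cells/mL. Compounds were freshly dissolved in DMSO, diluted in serum-free medium, and tested at 0.1-1000 µM for 96 h (about 4 doublings). Cells were counted electronically (Coulter) and the 50% growth-inhibitory concentration determined.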

L5178Y [5] = assay: Effect of compound on putrescine(PUT) polyamine pool in L5178Y murine leukemia cells expressed in terms of nmol/10e6 cells; assay type: functional, Mus musculus
L1210 [6] = assay: The concentration required to inhibit cell growth by 50% was measured on L1210 Leukemic cell line of mouse(48h after exposure); assay type: functional, cell-based; settings: L1210, 48 h
Summary of the method: (§1)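 Suspension cultures in RPMI 1640 with 10% Nu Serum, seeded at 0.3×10^5 cells/mL. Compounds were dissolved fresh in DMSO, diluted in serum-free medium, and tested at 0.1-1000 µM for 48 h (about 4 doublings). Cells were counted by Coulter counter and the 50% growth-inhibitory concentration determined.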

CCRF-CEM = assay: The concentration required to inhibit cell growth by 50% was measured on human CCRF-CEM cells (96h after exposure); assay type: functional, cell-based
Summary of the method: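 CCRF-CEM cells grown in 10% horse serum, seeded at 0.3×10^5 cells/mL. Compounds were freshly dissolved in DMSO, diluted in serum-free medium, and tested at 0.1-1000 µM for 96 h (about 4 doublings). Cells were counted by Coulter counter and the concentration giving 50% growth inhibition determined.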

[7] = target: T1, S-methyl-5'-thioadenosine phosphorylase (Mus musculus); assay: The ability to act as substrates for MTA phosphorylase activity was determined by using a mouse liver enzyme preparation; assay type: functional, tissue-based; design: concentration or dose not given beside the values
Summary of the method: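 Mouse liver MTA phosphorylase preparation, spectrophotometric assay. The analogue was used as substrate and the absorbance change at λ 305 was read after a 10-min incubation. Activity is expressed relative to MTA as control substrate. Duplicate samples, agreeing within 15%.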

L5178Y [8] = assay: The concentration required to inhibit cell growth by 50% was measured on L5178Y Leukemic cell line of mouse(48h after exposure); assay type: functional, cell-based; summary of the method: as §1
L1210 [9] = assay: Effect of compound on spermine(SPM) polyamine pool in L1210 murine leukemia cells expressed in terms of nmol/10e6 cells; assay type: functional, Mus musculus
L5178Y [10] = assay: Effect of compound on spermidine(SPD) polyamine pool in L5178Y murine leukemia cells expressed in terms of nmol/10e6 cells; assay type: functional, Mus musculus
[11] = target: T2, S-methyl-5'-thioadenosine phosphorylase; assay: The inhibitory constant(Ki) for MTA phosphorylase activity was determined by using a mouse liver enzyme preparation
Summary of the method: (§2)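 Mouse liver MTA phosphorylase preparation. Conversion of [methyl-³H]MTA to [methyl-³H]MTRP was measured in the presence of analogue. Ki was derived from Lineweaver-Burk plots. Duplicate samples, agreeing within 15%.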

L5178Y [12] = assay: Effect of compound on putrescine(PUT) polyamine pool in L5178Y murine leukemia cells expressed as nmol/10e6 cells; assay type: functional, Mus musculus
[13] = compound: CSC[C@H]1O[C@@H](n2cnc3c(N)ncnc32)[C@H](O)[C@@H]1O; assay: The inhibitory constant for MTA phosphorylase activity was determined by using a mouse liver enzyme preparation; assay type: functional, tissue-based; summary of the method: as §2

Chain of Adenosylhomocysteinase (Bos taurus) (Q3MHL4 whole entry, looked up): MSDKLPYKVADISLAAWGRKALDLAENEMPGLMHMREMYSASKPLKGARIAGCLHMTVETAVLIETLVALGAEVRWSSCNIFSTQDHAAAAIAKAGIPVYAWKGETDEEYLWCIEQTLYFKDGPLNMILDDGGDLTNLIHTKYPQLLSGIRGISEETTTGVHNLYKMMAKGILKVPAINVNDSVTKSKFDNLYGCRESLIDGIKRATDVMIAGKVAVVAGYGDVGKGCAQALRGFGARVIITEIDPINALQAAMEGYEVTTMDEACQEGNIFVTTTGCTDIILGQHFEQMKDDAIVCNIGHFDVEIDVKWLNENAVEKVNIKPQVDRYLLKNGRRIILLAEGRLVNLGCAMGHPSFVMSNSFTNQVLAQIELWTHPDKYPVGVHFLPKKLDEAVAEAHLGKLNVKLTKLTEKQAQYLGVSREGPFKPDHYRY

| Molecule | Activity (L1210 [1]) | Activity (L1210 [2]) | Activity (L5178Y [3]) | Activity [4] | IC50 (MOLT-4) | Activity (L5178Y [5]) | IC50 (L1210 [6]) | IC50 (CCRF-CEM) | Control [7] | IC50 (L5178Y [8]) | Activity (L1210 [9]) | Activity (L5178Y [10]) | Ki [11] | Activity (L5178Y [12]) | Km [13] |
| --- | --- | --- | --- | --- | --- | --- | --- | --- | --- | --- | --- | --- | --- | --- | --- |
| Nc1ncnc2c1ncn2C1O[C@H](CSCCF)[C@@H](O)[C@H]1O (some centres not stated) | 0.56 | 1.95 | 1.43 | 102% | 10 µM | 0.27 nmol/10e6 cells | 150 µM | 75 µM | 64% | 60 µM | 0.86 | 1.55 | – | – | – |
| Nc1ncnc2c1ncn2C1O[C@H](CSCCO)[C@@H](O)[C@H]1O (some centres not stated) | 0.75 | 1.17 | 1.5 | – | 40 µM | 0.66 nmol/10e6 cells | 1000 µM | 100 µM | 34% | 500 µM | 0.58 | 1.9 | – | – | – |
| Nc1ncnc2c1ncn2C1O[C@H](CSCCCl)[C@@H](O)[C@H]1O (some centres not stated) | – | – | – | – | – | – | – | – | 35% | – | – | – | – | – | – |
| Nc1ncnc2c1ncn2C1O[C@H](CSCCCF)[C@@H](O)[C@H]1O (some centres not stated) | 0.34 | 0.99 | 1.07 | 97% | 25 µM | 0.36 nmol/10e6 cells | 600 µM | 160 µM | 66% | 600 µM | 0.44 | 1.79 | 4 µM | – | – |
| Nc1ncnc2c1ncn2C1O[C@H](CSCCBr)[C@@H](O)[C@H]1O (some centres not stated) | – | – | – | – | – | – | – | – | 38% | – | – | – | – | – | – |
| CSC[C@H]1O[C@@H](n2cnc3c(N)ncnc32)[C@H](O)[C@@H]1O [METHYLTHIOADENOSINE] | 1.93 | 1.22 | 0.43 | 101% | 11 µM | – | 850 µM | 150 µM | 100% | 200 µM | 0.19 | 2.79 | – | 1.85 | – |
| CCCSC[C@H]1OC(n2cnc3c(N)ncnc32)[C@H](O)[C@@H]1O (some centres not stated) | 0.26 | 0.57 | 1 | 100% | 45 µM | 0.25 nmol/10e6 cells | 1000 µM | 160 µM | 102% | 500 µM | 0.41 | 1.18 | 1.7 µM | – | – |
| CCSC[C@H]1OC(n2cnc3c(N)ncnc32)[C@H](O)[C@@H]1O (some centres not stated) | 0.77 | 1.01 | 1.29 | 99% | 20 µM | 0.69 nmol/10e6 cells | 800 µM | 200 µM | 95% | 250 µM | 0.54 | 1.75 | 1.9 µM | – | – |
| S-methyl-5'-thioadenosine phosphorylase (Mus musculus), Q9CQ65 (protein) MASGSACTAVKIGIIGGTGLDDPEILEGRTEKYVDTPFGKPSDALILGKIKNVDCVLLARHGRQHTIMPSKVNYQANIWALKEEGCTHVIVTTACGSLREEIQPGDMVIIDQFIDRTSLRPQTFYDGSHCSARGVCHIPMAEPFCPKTREVLIETAKKLGLRCHSKGTIVTIEGPRFSSRAESLIFRTWGADVVNMTTVPEVVLAKEAGICYASIAMATDYDCWKEHEEAVSVDGVLKTMKENANKAKSLLLTTIPQIGSMEWSETLRNLKNMAQFSVLPPRH | – | – | – | – | – | – | – | – | – | – | – | – | – | – | 1.3 µM |
